{"data": "Experimental data pooled from the literature", "PIK3CD": "Phosphatidylinositol 4,5-bisphosphate 3-kinase catalytic subunit delta isoform (PIK3CD, Homo sapiens, UniProt O00329)", "HTR5A": "5-hydroxytryptamine receptor 5A (HTR5A, Homo sapiens, UniProt P47898)", "Kir1 channel protein": "Kir1 channel protein (Aedes aegypti, UniProt L0EQS9)", "DRD4": "D(4) dopamine receptor (DRD4, Homo sapiens, UniProt P21917)", "note": "Protocols differ between the studies behind these lines."}
{"SMILES": "C=CC(=O)N1CCC(C(=O)NCC(=O)N2CCN(c3nc(-c4cnc(N)nc4C(F)F)nc(N4CCOCC4)n3)CC2)CC1", "target": "PIK3CD", "test": "binding, competition with immobilised ligand", "measurement": "Kd", "result": "0.71 nM"}
{"SMILES": "CS(=O)(=O)C1(CNCc2ccc(Br)c3cccnc23)CC1", "target": "HTR5A", "test": "ligand displacement, radioligand", "measurement": "Ki", "result": "178 nM"}
{"SMILES": "CCCCCCSC[C@H]1CN(Cc2c[nH]c3c(N)ncnc23)C[C@@H]1O", "target": "Aminodeoxyfutalosine nucleosidase (Helicobacter pylori, UniProt Q9ZMY2)", "test": "enzyme activity, inhibitor, absorbance", "conditions": "pH 7.4", "measurement": "Ki", "result": "0.085 nM"}
{"SMILES": "O=[N+]([O-])c1ccc(N2CCN(S(=O)(=O)c3ccc(Cl)cc3)CC2)cc1NCc1ccco1", "target": "Kir1 channel protein", "test": "ion current, inhibitor, patch clamp", "measurement": "IC50", "result": "34.2 nM"}
{"SMILES": "CCn1c(-c2nc3ccc(C(=O)N4CCCC(N)C4)cc3n2C)cc2ccccc21 (stereo not shown)", "target": "Nuclear receptor subfamily 1 group I member 2 (NR1I2, Homo sapiens, UniProt O75469)", "test": "reporter gene, agonist, luciferase", "measurement": "EC50", "result": "> 50100 nM"}
{"SMILES": "C=CC(=O)Nc1cc(Nc2nccc(Nc3cc(Cl)c(F)cc3C(C)(C)O)n2)c(OC)cc1N1CC[C@@H](N(C)C)C1", "target": "Receptor tyrosine-protein kinase erbB-4 (ERBB4, Homo sapiens, UniProt Q15303)", "test": "enzyme activity, inhibitor", "conditions": "with preincubation", "measurement": "IC50", "result": "704 nM"}
{"SMILES": "COc1ccccc1N1CCN(CCCCN2CCc3ccccc3C2=O)CC1", "target": "DRD4", "test": "ligand displacement, radioligand", "measurement": "Ki", "result": "6 nM"}
{"SMILES": "COc1ccc(F)cc1C(=O)NCc1ccc(-c2nn([C@@H](C)C(F)(F)F)c(N)c2C(N)=O)cc1", "target": "Tyrosine-protein kinase BTK (BTK, Homo sapiens, UniProt Q06187, C481R)", "test": "phosphorylation in cells, inhibitor", "measurement": "IC50", "result": "12.6 nM"}
{"SMILES": "CC(C)=CCC/C(C)=C/CC/C(C)=C/CSc1ccccc1C(=O)O", "target": "Squalene synthase (Homo sapiens, UniProt P37268)", "test": "enzyme activity, inhibitor", "measurement": "Ki", "result": "370 nM"}
{"SMILES": "O=S(=O)(c1ccc(F)cc1)N1CCN(c2ccnc(NCc3ccncc3)c2)CC1", "target": "Kir1 channel protein", "test": "ion flux, inhibitor", "measurement": "IC50", "result": "4000 to 9000 nM"}
{"SMILES": "Cc1cnc(-c2ccc(-c3ccc(NC(=O)Nc4c(F)cc(F)cc4F)cc3F)c3c2C(=O)NC3)[nH]1", "target": "Tyrosine-protein kinase BTK (BTK, Homo sapiens, UniProt Q06187)", "test": "binding, competition with immobilised ligand", "measurement": "Kd", "result": "27 nM"}
{"SMILES": "Nc1nc2c(ncn2[C@@H]2O[C@H](COP(=O)(O)OP(=O)(O)O)[C@@H](OP(=O)(O)OP(=O)(O)O)[C@H]2O)c(=O)[nH]1", "target": "cmk (Escherichia coli, UniProt P0A6I0)", "test": "binding, ITC", "measurement": "Kd", "result": "79000 nM"}
{"SMILES": "Oc1cccc(CCC2=NCCN2Cc2ccccc2)c1", "target": "DRD4", "test": "ligand displacement, radioligand", "measurement": "Ki", "result": "> 10000 nM"}
{"SMILES": "O=[N+]([O-])c1ccc(N2CCN(S(=O)(=O)c3ccc(F)cc3)CC2)cc1NCc1cccnc1", "target": "Kir1 channel protein", "test": "ion current, inhibitor, patch clamp", "measurement": "IC50", "result": "57 nM"}
{"SMILES": "COc1ccc2c(c1)C(=O)N(CCN1CCN(c3ccccc3OC)CC1)C2", "target": "DRD4", "test": "ligand displacement, radioligand", "measurement": "Ki", "result": "191 nM"}
{"SMILES": "CC[C@H](NC(=O)[C@H](CS(=O)(=O)CC1CC1)N[C@@H](c1ccc(F)cc1)C(F)(F)F)C(=O)C(=O)NC1CC1", "target": "Cathepsin F (Homo sapiens, UniProt Q9UBX1)", "test": "enzyme activity, inhibitor, fluorescence", "conditions": "with preincubation", "measurement": "Ki", "result": "4.7 nM"}
{"SMILES": "CC1=C(O)C(=O)OC1C (stereo not shown)", "target": "OR8D1 (Homo sapiens, UniProt Q8WZ84, del306-308)", "test": "cAMP, agonist, luciferase", "measurement": "EC50", "result": "4500 nM"}
{"SMILES": "CCCCN1CCC(COC(=O)c2ccc(N)c(OCF)c2)CC1", "target": "HTR5A", "test": "cell-free assay, radioligand", "measurement": "Ki", "result": "> 10000 nM"}
{"SMILES": "CCC(=O)N1CCC(C(=O)N(C)CC(=O)N2CCN(c3nc(-c4cnc(N)nc4C(F)F)nc(N4CCOCC4)n3)CC2)CC1", "target": "PIK3CD", "test": "binding, competition with immobilised ligand", "measurement": "Kd", "result": "4.9 nM"}
{"SMILES": "CCS(=O)(=O)N1CCN(c2ccc([N+](=O)[O-])c(NCc3cccnc3)c2)CC1", "target": "Kir1 channel protein", "test": "ion flux, inhibitor", "measurement": "IC50", "result": "21000 nM"}
{"SMILES": "CC(C)c1nc2cc(OCCCCN3CCN(c4cccc5c4OCCO5)CC3)ccc2s1", "target": "HTR5A", "test": "ligand displacement, radioligand", "measurement": "Ki", "result": "330 nM"}
{"SMILES": "CC[C@@H]1C(=O)OC[C@@H]1Cc1cncn1C", "target": "Cytochrome P450 2E1 (CYP2E1, Homo sapiens, UniProt P05181)", "test": "enzyme activity, inhibitor", "conditions": "10 min, pH 6.8", "measurement": "Ki", "result": "765000 nM"}
{"SMILES": "CCCCCCCNCCCc1ccc([N+](=O)[O-])cc1", "target": "DRD4", "test": "ligand displacement, radioligand", "measurement": "Ki", "result": "240 nM"}
{"SMILES": "Clc1ccc(CNC[C@H]2CCn3ccnc3C2)c2ncccc12", "target": "HTR5A", "test": "ligand displacement, radioligand", "measurement": "Ki", "result": "3240 nM"}
{"SMILES": "CN1CCN(c2ccc(Nc3ncc4cc(C#N)c(=O)n(C5CCCC5)c4n3)cc2)CC1", "target": "Ribosomal protein S6 kinase alpha-5 (RPS6KA5, Homo sapiens, UniProt O75582)", "test": "enzyme activity, inhibitor", "measurement": "IC50", "result": "9210 nM"}
